The test system of series [1] is Streptococcus pneumoniae. Description: Antibacterial activity against multidrug-susceptible Streptococcus pneumoniae 1016 by NCCLS method. Format: functional.
The test system of series [2] is Streptococcus pneumoniae. Description: Antibacterial activity against multidrug-resistant Streptococcus pneumoniae 1095 harboring ermB gene by NCCLS method. The class given is functional.
Series [3] deals with Streptococcus pneumoniae. Description: Antibacterial activity against multidrug-resistant Streptococcus pneumoniae 1175 harboring mefA gene by NCCLS method. Format: functional.
A further series deals with Streptococcus pyogenes. Description: Antibacterial activity against multidrug-resistant Streptococcus pyogenes 1079 harboring ermB gene by NCCLS method. Format: functional.
In series [4] the test system is Haemophilus influenzae. Kind of series: Antibacterial activity against multidrug-susceptible Haemophilus influenzae 1325 by NCCLS method. The class given is functional.
Series [5] is described as follows: Metabolic stability in human liver cytosol assessed as compound turnover at 1 uM in presence of aldehyde oxidase inhibitor raloxifene. Format: ADME. In outline:
(§1)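 Human liver cytosol incubations, used as a readout of aldehyde oxidase metabolism, run with and without the AO inhibitor raloxifene.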

Series [6] is described as follows: Metabolic stability in human liver microsomes assessed as hepatic extraction ratio at 1 uM. Format: ADME, Microsome. Conditions: read-out: ERH. In outline:
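Human liver microsomes used to screen for metabolic clearance; the readout was the microsomal extraction ratio (ER).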
For orientation: Microsomes from liver hold many membrane-bound enzymes, among them those of drug oxidation.

The nature of series [7]: Metabolic stability in human liver cytosol assessed as compound turnover at 1 uM after 60 mins. Format: ADME, tissue-based. Conditions: 1 h. In short, it runs like this:
as §1

The target of series [8] is Voltage-gated inwardly rectifying potassium channel KCNH2 (Homo sapiens, UniProt Q12809). Kind of series: Inhibition of human ERG by patch-clamp assay. Background: Patch clamp records ionic current or voltage across a cell membrane.
The subject of series [9] is Streptococcus pneumoniae. Kind of series: Antibacterial activity against multidrug-resistant Streptococcus pneumoniae 1095 harboring ermB infected in po dosed mouse respiratory tract model assessed as survival administered 18 hrs postinfection BID for 2 days measured on day 10 postinfection. The class given is functional. The conditions noted are these: Streptococcus pneumoniae, 1095, po; read-out: PD50. In outline:
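Murine respiratory tract infection model using S. pneumoniae 1095 (erm). Compounds were given orally. The outcome was the 50% protective dose (PD50), reported as (mg/kg)/dose.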

The subject of series [10] is Haemophilus influenzae. Kind of series: Antibacterial activity against multidrug-susceptible Haemophilus influenzae 1325 infected in po dosed Mongolian gerbil otitis media model assessed as reduction of bacterial infection administered 18 hrs postinfection TID for 2 days measured on day 4 postinfection. The class given is functional. The conditions noted are these: Haemophilus influenzae, 1325, po. In outline:
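Gerbil otitis media model infected with H. influenzae 1325; compounds given orally. Efficacy expressed as ED50 in (mg/kg)/dose.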

In brackets after ≈: the same amount, converted by molar mass.

Chain of Voltage-gated inwardly rectifying potassium channel KCNH2 (Q12809 whole entry): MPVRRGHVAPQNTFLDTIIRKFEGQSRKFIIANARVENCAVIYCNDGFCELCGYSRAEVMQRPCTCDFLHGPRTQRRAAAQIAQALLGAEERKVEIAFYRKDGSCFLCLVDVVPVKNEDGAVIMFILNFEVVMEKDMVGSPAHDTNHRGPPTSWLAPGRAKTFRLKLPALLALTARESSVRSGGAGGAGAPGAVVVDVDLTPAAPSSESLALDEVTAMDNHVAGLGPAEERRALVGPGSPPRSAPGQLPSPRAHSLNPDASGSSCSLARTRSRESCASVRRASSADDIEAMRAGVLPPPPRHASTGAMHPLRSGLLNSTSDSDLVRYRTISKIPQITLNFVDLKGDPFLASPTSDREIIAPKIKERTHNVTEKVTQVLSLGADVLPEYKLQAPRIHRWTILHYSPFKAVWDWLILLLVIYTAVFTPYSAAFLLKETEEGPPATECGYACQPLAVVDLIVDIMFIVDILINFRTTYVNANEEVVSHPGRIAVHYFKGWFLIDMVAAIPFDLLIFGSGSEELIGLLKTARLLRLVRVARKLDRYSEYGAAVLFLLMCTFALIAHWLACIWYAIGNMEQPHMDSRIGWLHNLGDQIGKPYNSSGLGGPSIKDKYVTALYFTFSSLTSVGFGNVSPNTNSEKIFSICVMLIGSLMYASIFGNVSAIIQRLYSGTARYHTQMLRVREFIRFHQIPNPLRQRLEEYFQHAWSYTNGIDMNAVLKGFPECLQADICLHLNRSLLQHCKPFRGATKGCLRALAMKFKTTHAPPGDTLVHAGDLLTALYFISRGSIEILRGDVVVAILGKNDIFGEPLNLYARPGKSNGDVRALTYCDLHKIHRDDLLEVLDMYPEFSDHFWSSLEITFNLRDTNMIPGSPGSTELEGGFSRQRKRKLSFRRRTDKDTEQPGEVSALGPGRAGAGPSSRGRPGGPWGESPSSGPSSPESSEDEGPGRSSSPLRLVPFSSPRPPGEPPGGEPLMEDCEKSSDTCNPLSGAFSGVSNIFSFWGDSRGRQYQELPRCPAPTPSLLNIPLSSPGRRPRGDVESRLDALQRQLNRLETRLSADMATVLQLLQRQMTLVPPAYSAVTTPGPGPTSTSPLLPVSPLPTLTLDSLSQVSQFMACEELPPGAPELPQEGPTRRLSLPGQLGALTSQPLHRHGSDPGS

On to `CC[C@H]1OC(=O)[C@H](C)C(=O)[C@H](C)[C@@H](O[C@@H]2O[C@H](C)C[C@H](N(C)C)[C@H]2O)[C@](C)(O)C[C@@H](C)C(=O)[C@H](C)[C@H]2N(C3CN([C@@H](C)c4ccnc5ncccc45)C3)C(=O)O[C@]12C`, for which the MIC is at most 0.06 µg/mL against Streptococcus pneumoniae [1]; at most 0.06 µg/mL against Streptococcus pneumoniae [2]; 0.25 µg/mL (≈ 0.309 µM) against Streptococcus pneumoniae [3]; 16 µg/mL (≈ 19.8 µM) against Streptococcus pyogenes; 16 µg/mL (≈ 19.8 µM) in the series on Haemophilus influenzae [4]. The half-life at 1 µM in series [5] was below 2 h.
On to `CC[C@H]1OC(=O)[C@H](C)C(=O)[C@H](C)[C@@H](O[C@@H]2O[C@H](C)C[C@H](N(C)C)[C@H]2O)[C@](C)(O)C[C@@H](C)C(=O)[C@H](C)[C@H]2N(C3CN(Cc4c(OC)cnc5ncccc45)C3)C(=O)O[C@]12C`, for which the MIC against Streptococcus pneumoniae [1] is at most 0.06 µg/mL; against Streptococcus pneumoniae [2] it was at most 0.06 µg/mL; with Streptococcus pneumoniae [3] it was at most 0.06 µg/mL; in the series on Streptococcus pyogenes, at most 0.06 µg/mL; against Haemophilus influenzae [4], 8 µg/mL (≈ 9.69 µM). The hepatic extraction ratio at 1 µM in series [6] was found to be 0.8. For the same compound, the half-life at 1 µM in [5] is below 2 h.
Regarding `CC[C@H]1OC(=O)[C@H](C)C(=O)[C@H](C)[C@@H](O[C@@H]2O[C@H](C)C[C@H](N(C)C)[C@H]2O)[C@](C)(O)C[C@@H](C)C(=O)[C@H](C)[C@H]2N(C3CN(Cc4cccc5nc[nH]c45)C3)C(=O)O[C@]12C`, the MIC with Streptococcus pneumoniae [1] was at most 0.06 µg/mL; in the series on Streptococcus pneumoniae [2] it was 0.125 µg/mL (≈ 0.159 µM); against Streptococcus pneumoniae [3], 0.5 µg/mL (≈ 0.638 µM); in the series on Streptococcus pyogenes, 8 µg/mL (≈ 10.2 µM); against Haemophilus influenzae [4], 8 µg/mL (≈ 10.2 µM). Further, the half-life at 1 µM in series [5] was below 2 h.
Take `CC[C@H]1OC(=O)[C@H](C)C(=O)[C@H](C)[C@@H](O[C@@H]2O[C@H](C)C[C@H](N(C)C)[C@H]2O)[C@](C)(O)C[C@@H](C)C(=O)[C@H](C)[C@H]2N(C3CN(Cc4ccnc5cccnc45)C3)C(=O)O[C@]12C`: the MIC was at most 0.06 µg/mL in the series with Streptococcus pneumoniae [1]; at most 0.06 µg/mL with Streptococcus pneumoniae [2]; at most 0.06 µg/mL in the series with Streptococcus pneumoniae [3]; 1 µg/mL (≈ 1.26 µM) against Streptococcus pyogenes; 8 µg/mL (≈ 10.1 µM) against Haemophilus influenzae [4]. Also, in series [6], the hepatic extraction ratio at 1 µM amounted to 0.7. Further, the Stability result in [7] was “Stable”. In series [5], the half-life at 1 µM was below 2 h. In [8], the IC50 was 196 µM.
With `CC[C@H]1OC(=O)[C@H](C)C(=O)[C@H](C)[C@@H](O[C@@H]2O[C@H](C)C[C@H](N(C)C)[C@H]2O)[C@](C)(O)C[C@@H](C)C(=O)[C@H](C)[C@H]2N(C3CN(Cc4ccnc5ncccc45)C3)C(=O)O[C@]12C`, the MIC in the series on Streptococcus pneumoniae [1] is at most 0.06 µg/mL; against Streptococcus pneumoniae [2] it was at most 0.06 µg/mL; in the series with Streptococcus pneumoniae [3], 0.12 µg/mL (≈ 0.151 µM); in the series on Streptococcus pyogenes it was 1 µg/mL (≈ 1.26 µM); against Haemophilus influenzae [4], 4 µg/mL (≈ 5.03 µM). Also, the hepatic extraction ratio at 1 µM in [6] was 0.6. Besides, the Stability result in series [7] is on record as “Unstable”. In addition, the half-life at 1 µM in series [5] was below 2 h. The compound further showed an IC50 in series [8] of 80 µM.
Turning to `CC[C@H]1OC(=O)[C@H](C)C(=O)[C@H](C)[C@@H](O[C@@H]2O[C@H](C)C[C@H](N(C)C)[C@H]2O)[C@](C)(O)C[C@@H](C)C(=O)[C@H](C)[C@H]2N(C3CN([C@H](C)c4ccnc5ncccc45)C3)C(=O)O[C@]12C`, the MIC in the series with Streptococcus pneumoniae [1] was at most 0.06 µg/mL; against Streptococcus pneumoniae [2], at most 0.06 µg/mL; with Streptococcus pneumoniae [3], 0.25 µg/mL (≈ 0.309 µM); against Streptococcus pyogenes, 1 µg/mL (≈ 1.23 µM); with Haemophilus influenzae [4] it was 4 µg/mL (≈ 4.94 µM). In addition, the hepatic extraction ratio at 1 µM in [6] worked out at 0.3. Moreover, in series [7], the Stability result was “Unstable”. Further, the half-life at 1 µM in series [5] was below 2 h. For the same compound, the IC50 in [8] was 43 µM. Besides, the ED50 is 54.5 mg/kg in the series on Streptococcus pneumoniae [9] and 35.6 mg/kg in the series with Haemophilus influenzae [10].
Regarding `CC[C@H]1OC(=O)[C@H](C)C(=O)[C@H](C)[C@@H](O[C@@H]2O[C@H](C)C[C@H](N(C)C)[C@H]2O)[C@](C)(O)C[C@@H](C)C(=O)[C@H](C)[C@H]2N(C3CN(Cc4c(O)cnc5ncccc45)C3)C(=O)O[C@]12C`, the MIC is at most 0.06 µg/mL against Streptococcus pneumoniae [1]; at most 0.06 µg/mL against Streptococcus pneumoniae [2]; at most 0.06 µg/mL against Streptococcus pneumoniae [3]; 0.25 µg/mL (≈ 0.308 µM) with Streptococcus pyogenes; 4 µg/mL (≈ 4.93 µM) in the series with Haemophilus influenzae [4]. Also, the hepatic extraction ratio at 1 µM in [6] was below 0.3. In addition, in series [7], the Stability entry is on record as “Unstable”. Besides, in series [5], the half-life at 1 µM was below 2 h. In series [8], this compound gave an IC50 of 140 µM.
`CC[C@H]1OC(=O)[C@H](C)C(=O)[C@H](C)[C@@H](O[C@@H]2O[C@H](C)C[C@H](N(C)C)[C@H]2O)[C@](C)(O)C[C@@H](C)C(=O)[C@H](C)[C@H]2N(C3CN(Cc4c(O)cnc5cccnc45)C3)C(=O)O[C@]12C`: the MIC against Streptococcus pneumoniae [1] was at most 0.06 µg/mL; in the series with Streptococcus pneumoniae [2], at most 0.06 µg/mL; in the series with Streptococcus pneumoniae [3], at most 0.06 µg/mL; in the series with Streptococcus pyogenes, 0.5 µg/mL (≈ 0.616 µM); against Haemophilus influenzae [4], 4 µg/mL (≈ 4.93 µM). In addition, the hepatic extraction ratio at 1 µM in series [6] is below 0.3. Besides, the Stability result in series [7] is “Stable”. Also, the half-life at 1 µM in series [5] is below 2 h. Moreover, in [8], 67 µM corresponded to half-maximal inhibition (IC50). For the same compound, the figures for the ED50 in the series with Streptococcus pneumoniae [9] and in the series with Haemophilus influenzae [10] were 26.8 mg/kg and 53.6 mg/kg, respectively.
Turning to `CC[C@H]1OC(=O)[C@H](C)[C@@H](O[C@H]2C[C@@](C)(OC)[C@@H](O)[C@H](C)O2)[C@H](C)[C@@H](O[C@@H]2O[C@H](C)C[C@H](N(C)C)[C@H]2O)[C@](C)(OC)C[C@@H](C)C(=O)[C@H](C)[C@@H](O)[C@]1(C)O` [CLARITHROMYCIN], the MIC is at most 0.06 µg/mL against Streptococcus pneumoniae [1]; above 64 µg/mL in the series with Streptococcus pneumoniae [2]; 16 µg/mL (≈ 21.4 µM) against Streptococcus pneumoniae [3]; above 64 µg/mL with Streptococcus pyogenes; 16 µg/mL (≈ 21.4 µM) against Haemophilus influenzae [4]. Further, the half-life at 1 µM in series [5] is below 2 h. Besides, the ED50 in the series with Streptococcus pneumoniae [9] and in the series with Haemophilus influenzae [10] was above 100 mg/kg in each case.
As for `CC[C@H]1OC(=O)[C@H](C)C(=O)[C@H](C)[C@@H](O[C@@H]2O[C@H](C)C[C@H](N(C)C)[C@H]2O)[C@](C)(OC)C[C@@H](C)C(=O)[C@H](C)[C@H]2N(CCCCn3cnc(-c4cccnc4)c3)C(=O)O[C@]12C` [TELITHROMYCIN], the MIC against Streptococcus pneumoniae [1] is at most 0.06 µg/mL; in the series on Streptococcus pneumoniae [2], at most 0.06 µg/mL; in the series on Streptococcus pneumoniae [3] it was at most 0.06 µg/mL; in the series on Streptococcus pyogenes, 32 µg/mL (≈ 39.4 µM); in the series with Haemophilus influenzae [4] it was 4 µg/mL (≈ 4.93 µM). The hepatic extraction ratio at 1 µM in series [6] stood at 0.7. For the same compound, the Stability entry in series [7] is recorded as “Stable”. For the same compound, the half-life at 1 µM in series [5] is below 2 h. The IC50 in [8] was found to be 40 µM. In addition, the ED50 in the series on Streptococcus pneumoniae [9] is 31.2 mg/kg; in the series with Haemophilus influenzae [10], 37.5 mg/kg.

One may read the half-life as the time needed for the level to fall by half in the phase considered. As usually defined, the IC50 is the point on the concentration scale where inhibition reaches its midpoint. A lower IC50 goes with inhibition by little substance.

Values taken from ChEMBL document CHEMBL1154167, “Discovery of azetidinyl ketolides for the treatment of susceptible and multidrug resistant community-acquired respiratory tract infections” (J Med Chem, 2009).
